ABHD4 inh: ABHD4 inhibitors, primary screen, biochemical, fluorescence polarization, mouse | inhibition, % at 8.92 µM | (Lyso)-N-acylphosphatidylethanolamine lipase (Mus musculus), Q8VD66 | 370,000 tested, 0.54% active | purified mABHD4, FP-Rh probe fluorescence polarization | AID 720543, 2013;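 active means inhibition exceeding the mean over every tested compound plus 3 SD, cut at about 30% in these data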
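Material: mouse ABHD4 enzyme, wild type; Benchmarks: S159A mutant high control, sample median low control; Buffer or medium: HEPES pH 7.0, NaCl, Pluronic buffer; Signal: fluorescence polarization; Read-out: percent inhibition of probe binding, normalized to plate controls; Timing: pre-incubation 45 min, probe exposure 60 min, at 25 °C; Dosing: 8.92 µM, single dose.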
SIAE primary: human SIAE inhibitors, primary screen, biochemical, fluorescence polarization, FP-Rh probe, 1536-well HTS; inhibition, % at 9.66 µM; 370,000 tested, 0.69% active; Sialate O-acetylesterase (Homo sapiens), Q9HAT2; SIAE FP-Rh probe binding; AID 1053197, 2014;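 active means inhibition above a cutoff: mean of compounds within the control limits plus 3 SD of those, cut at about 17% in these data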
HTRA1 inhibitor: HTRA1 serine protease inhibitors, primary screen, biochemical, fluorescence polarization, HTS; recombinant HTRA1, FP-rhodamine activity-based probe; inhibition, % at 5.96 µM; AID 504803, 2011; Q92743; 340,000 tested, 0.5% active; in the data active means inhibition above about 36%
Target sequence (Q92743 whole entry, looked up): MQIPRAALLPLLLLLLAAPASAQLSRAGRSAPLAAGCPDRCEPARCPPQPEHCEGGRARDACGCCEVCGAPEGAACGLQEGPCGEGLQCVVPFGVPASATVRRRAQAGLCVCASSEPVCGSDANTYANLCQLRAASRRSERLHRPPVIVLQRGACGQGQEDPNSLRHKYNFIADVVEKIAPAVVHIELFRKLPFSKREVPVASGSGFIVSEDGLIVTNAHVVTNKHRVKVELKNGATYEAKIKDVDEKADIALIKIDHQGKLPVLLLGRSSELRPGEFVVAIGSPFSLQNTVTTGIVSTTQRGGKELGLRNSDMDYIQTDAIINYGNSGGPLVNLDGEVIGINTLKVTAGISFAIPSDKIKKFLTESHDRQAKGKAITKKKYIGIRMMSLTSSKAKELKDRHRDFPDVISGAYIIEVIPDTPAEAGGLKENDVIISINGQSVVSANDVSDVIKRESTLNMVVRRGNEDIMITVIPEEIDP
PRMT1 inh: PRMT1 methyltransferase inhibitors, primary screen, biochemical, fluorescence polarization; 370,000 tested, 1.3% active; inhibition, % at 2.79 µM; recombinant PRMT1, activity-based probe fluorescence polarization;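 active means inhibition above about 21% made by adding two undisclosed values, limit read from the data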
rCAG binder: binders of r(CAG) RNA repeats, primary screen, biochemical, fluorescence; AID 651821, 2012; 370,000 tested, 1.3% active; r(CAG) RNA repeat, TO-PRO-1 dye displacement fluorescence; inhibition, % at 3 µM;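 active means inhibition above the plate cutoff, the mean of all test compounds on that plate plus 3 SD, cut at about 35% in these data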;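 further: higher means more dye released from RNA so lower well fluorescence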
rCAG bind conf: small molecules binding CAG repeat RNA – biochemical, fluorescence, confirmation; r(CAG) RNA repeat, TO-PRO-1 dye displacement fluorescence; inhibition, % at 3 µM; 4,300 tested, 70% active; shares compounds with rCAG binder;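 active means inhibition above a per-plate cutoff, the mean inhibition of sample wells plus 3 SD, cut at about 35% in these data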;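 further: loss of TO-PRO-1 fluorescence as compound displaces dye from 1x1 AA loop RNA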
dCAG dye counter: displacement of TO-PRO-1 from CAG DNA duplex, counter-screen for rCAG RNA repeat binder project, biochemical, fluorescence, TO-PRO-1 dye, d(CAG) DNA oligo. d(CAG) DNA oligo TO-PRO-1 dye displacement. AID 652068, 2013. 4,300 tested, 94% active. shares compounds with rCAG binder. inhibition, % at 3 µM;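 active means inhibition above its plate's cutoff, the mean test-well inhibition plus 3 SD, cut at about 4.8% in these data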;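 further: hits displace the dye from DNA and so lower well fluorescence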
dCAG dye DR: inhibitors of DNA CAG/GTC TO-PRO-1 complex, dose response, counter-screen for rCAG RNA repeat binder project, biochemical, fluorescence, TO-PRO-1 dye | shares compounds with rCAG binder | DNA CAG/GTC duplex TO-PRO-1 dye displacement fluorescence | IC50, µM | 250 tested, 20% active | AID 686960, 2013; in the data active means IC50 below about 10 µM
Of the large screens only hits and unclear results are named; the others gave an inactive call (follow-up assays come after a bar, where shown). An excerpt weighted towards active compounds, which were near 3.3% of everything screened.

O=C(NC1CCN(Cc2ccccc2)CC1)c1cccc(S(=O)(=O)Nc2cc(C(F)(F)F)ccc2Cl)c1	rCAG binder 64 | rCAG bind conf 55 | dCAG dye counter 17
CC(=O)Oc1ccc(/C=C(\NC(=O)c2cccc(Br)c2)C(=O)Nc2ccc(C(=O)O)cc2)cc1	rCAG binder 50 | rCAG bind conf inactive | dCAG dye counter 6.4
COc1ccc(CN2C(=O)c3cccnc3C2Nc2ccc(OC)c(Cl)c2)cc1 (stereo unspecified)	none
O=C(O)[C@H](Cc1ccccc1)NC(=O)[C@H]1O[C@@H](n2ccc(=O)[nH]c2=O)[C@H](O)[C@@H]1O	none (no result: HTRA1 inhibitor)
O=C(Nn1c(O)c(C=C2N=c3ccccc3=N2)sc1=S)c1ccc(Cl)cc1	none
COCc1cc(N2CCN(C(=O)OC(C)(C)C)C[C@@H]2C)ccc1N1CCN(Cc2ccccc2)[C@@H](C)C1	none (no result: HTRA1 inhibitor)
CCOC(=O)Cc1cc(=O)n2[nH]c(C)c(-c3ccccc3)c2n1	none
c1ccc(CSc2nnc(-c3cccnc3)o2)cc1	none
O=C(O)c1cccc(S(=O)(=O)Nc2ccc(OCc3ccccc3)cc2)c1	rCAG binder 40.5 | rCAG bind conf inactive | dCAG dye counter inactive
N#Cc1c(=O)c2nc(NCCCO)ncc2n2c(=O)c3ccccc3[nH]c12	rCAG binder 41 | rCAG bind conf 67 | dCAG dye counter 26 | dCAG dye DR 5.4
Cc1ccc([C@H]2C(C(=O)O)=C[C@@H](CC3CCCC3)N2S(=O)(=O)c2ccc(C)cc2)cc1	rCAG binder 68 | rCAG bind conf 73 | dCAG dye counter 27 | dCAG dye DR inactive
COC(=O)[C@]12C[C@H](CC(=O)NCc3ccc(OC)c(OC)c3)C(=O)N(CCc3ccc(OC)c(OC)c3)C1=C[C@H](C(C)(C)C)O[C@@H]2C	none (no result: HTRA1 inhibitor)
COc1ccc(CNC(=O)c2ccc3c(c2)N(C)CCS3)cc1	none
Cc1ccc(S(=O)(=O)Nc2nc(C)c(C(=O)N/N=C/c3ccccc3)s2)cc1	rCAG binder 80 | rCAG bind conf 70 | dCAG dye counter 24 | dCAG dye DR inactive
COc1ccccc1N1CCN(c2nc(N)c(C#N)c(CC#N)c2C#N)CC1	none
CS(=O)(=O)Cc1ccc(C(=O)NNC(=O)c2cc(-c3ccccc3)n[nH]2)cc1	none
CCOC(=O)CC[C@@]1(C(=O)OCC)C[C@@H](CC(=O)NCc2ccc(C)o2)C(=O)N2CCCC=C21	rCAG binder 49 (no result: HTRA1 inhibitor) | rCAG bind conf inactive | dCAG dye counter inactive
CCC(C(=O)OCC(=O)Nc1ccc(SC(F)F)cc1)c1ccccc1 (stereo unspecified)	none
O=C(Nc1ccc(C(=O)O)cc1)/C(=C\C=C\c1ccccc1)NC(=O)c1ccc(Br)cc1	rCAG binder 72 | rCAG bind conf 66 | dCAG dye counter 32
O=C(CSc1nc(O)cc(=O)n1-c1ccccc1)Nc1nc2ccccc2s1	rCAG binder 44 | rCAG bind conf 52 | dCAG dye counter 19
COC(=O)[C@]12C[C@H](CC(=O)N3CCN(C(=O)c4ccco4)CC3)C(=O)N(CCc3ccc(OC)c(OC)c3)C1=C[C@H](COCc1ccccc1)O[C@@H]2C	none (no result: HTRA1 inhibitor)
S=c1[nH]nc(-c2cc(-c3ccccc3)n[nH]2)n1N=Cc1cccc(Oc2ccccc2)c1	rCAG binder 66 (no result: HTRA1 inhibitor) | rCAG bind conf 61 | dCAG dye counter 31
Cc1ccc(-c2csc(NC(=S)NC(=O)/C=C/c3ccco3)n2)cc1	rCAG binder 38 | rCAG bind conf inactive | dCAG dye counter 11
CO[C@H]1O[C@H](C)[C@@H](O)C[C@H]1NC(=O)OCc1ccccc1	none
CCCOc1ccc(C(=O)NNC(=S)NC(=O)c2cccs2)cc1	rCAG binder 41.1 | rCAG bind conf 35.4 | dCAG dye counter 10.7
COc1ccccc1CNC(=O)COC(=O)c1cc(-c2ccco2)nc2ccccc12	rCAG binder 41 | rCAG bind conf inactive | dCAG dye counter 17
Cc1ccc(NC(=O)Nc2nnc(-c3ccncc3)s2)cc1C	rCAG binder 60 | rCAG bind conf 49 | dCAG dye counter 17
COc1ccc(CN(C)S(=O)(=O)c2nnc(NC(=O)c3ccccc3Br)s2)cc1	rCAG binder 73 | rCAG bind conf 52 | dCAG dye counter 18
COc1cc(/C=C2\SC(c3ccc(C)cc3)=NC2=O)cc(OC)c1O	none
O=C(O)Cn1cc(/C=C2/SC(=O)N(CC(=O)N3CCCCCC3)C2=O)c2ccccc21	rCAG binder 40 (no result: HTRA1 inhibitor) | rCAG bind conf 37 | dCAG dye counter 10
Cc1ccc(S(=O)(=O)N2[C@@H](c3ccc(F)cc3)C(C(=O)O)=C[C@H]2CC2CCCC2)cc1	rCAG binder 51 | rCAG bind conf 57 | dCAG dye counter 17
N#C/C(=C\c1ccc(-c2ccc(F)cc2)o1)C(=O)Nc1nc(-c2cccs2)cs1	rCAG binder 36 | rCAG bind conf inactive | dCAG dye counter 11
COc1ccc2[nH]c(C)c(-c3csc(N)n3)c2c1	rCAG binder 37 | rCAG bind conf inactive | dCAG dye counter 11
Nc1ccccc1SC1CC(=O)N(c2ccc3c(c2)OCCO3)C1=O (stereo unspecified)	none
CCOc1ccc(N=C2SC(C(=O)Nc3ccccc3C#N)C(N)=C2C(=O)Nc2ccc(Cl)cc2)cc1 (stereo unspecified)	rCAG binder 39 | rCAG bind conf inactive | dCAG dye counter 17
Cc1ccccc1C(=O)NC1CCCCN(C(C)C)C1=O (stereo unspecified)	none (no result: HTRA1 inhibitor)
C[C@@H]1ON(C)[C@H]2C[C@H]3c4[nH]c5c(-c6ccc(Cl)cc6)cccc5c4CCN3C(=O)[C@@H]12	none (no result: HTRA1 inhibitor)
O=c1oc2ccccc2c(Nc2cccc3ccccc23)c1[N+](=O)[O-]	rCAG binder 42 | rCAG bind conf 45 | dCAG dye counter 12
